Among the data in ChEMBL document CHEMBL5108071, “Potent and Specific Activators for Mitochondrial Sirtuins Sirt3 and Sirt5” (J Med Chem, 2022) are Kd values, retold here.

Each structure is given as a SMILES string.

Assay [1] concerns the target T1, NAD-dependent protein deacylase sirtuin-5, mitochondrial (Homo sapiens, UniProt Q9NXA8). Nature of the assay: Binding affinity to N-terminal his-tagged human SIRT5 (34 to 302 residues) expressed in Escherichia coli assessed as dissociation constant using NAD+ as substrate. The method, boiled down: (§1)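 MST binding: Sirt5 labelled 2 h at room temperature in the dark with twofold molar excess FITC in PBS pH 7.4, free dye removed; 10 nM labelled protein incubated with ligand plus saturating 0.5 mM peptide or 5 mM NAD+ in PBS, 10% DMSO, 30 min on ice; read at 25 °C.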

Assay [2] addresses T1, NAD-dependent protein deacylase sirtuin-5, mitochondrial. Briefly: Binding affinity to N-terminal his-tagged human SIRT5 (34 to 302 residues) expressed in Escherichia coli assessed as dissociation constant using CPS1-succK537 peptide as substrate. The method, boiled down:
as §1

T1 sequence (Q9NXA8 whole entry, the tested form may be a part): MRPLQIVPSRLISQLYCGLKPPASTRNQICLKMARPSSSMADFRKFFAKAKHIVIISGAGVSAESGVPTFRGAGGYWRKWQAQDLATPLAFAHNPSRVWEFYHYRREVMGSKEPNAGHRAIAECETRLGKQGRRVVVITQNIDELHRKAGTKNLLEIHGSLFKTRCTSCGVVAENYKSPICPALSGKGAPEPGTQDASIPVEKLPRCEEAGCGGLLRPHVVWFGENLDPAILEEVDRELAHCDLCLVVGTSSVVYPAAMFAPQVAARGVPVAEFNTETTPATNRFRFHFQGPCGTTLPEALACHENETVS

For orientation: Kd means the concentration at which binding is half-saturated. In the case of `CCOC(=O)C1=CN(C(=O)c2ccccc2)C=C(C(=O)OCC)C1c1ccsc1`, the dissociation constant (Kd) in assay [1] is 28 µM; in assay [2], 24 µM.
